MT1-MMP act inh – blockers of MT1-MMP proenzyme processing, primary screen, HT1080 RFP-PRO-GFP cells, GFP/RFP fluorescence; 360,000 compounds, 0.061% hits; GFP/RFP ratio change, % at 20 µM; Matrix metalloproteinase-14 (Homo sapiens), P50281; GFP/RFP ratio fluorescence, overnight; percent of plate control window, DMSO zero;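 active means GFP/RFP ratio change of at least 30% with cell ATP level not reduced by more than half and red fluorescence within 50% of control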
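Assay system: HT1080 cells carrying an RFP-PRO-GFP reporter | Dosing: Single dose of 20 µM compound, 1% DMSO final | Incubation: Cells overnight before dosing, compound overnight, 37 °C, 5% CO2 | Evaluation: GFP/RFP fluorescence ratio | Control set: DMSO and RFP-L50D-GFP cell wells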
bovine MsrA act – bovine MsrA enzyme activators, primary screen, biochemical, absorbance, HTS. Methionine sulfoxide reductase A (Bos taurus). purified bovine MsrA, absorbance read-out. activation, % at 10.6 µM. 360,000 compounds, 0.3% hits. AID 602163, 2012; in the data active means activation above about 7.5%;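 further: 0% = vehicle and 100% = reference activator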
DAGLB inhibitor – DAGLB lipase inhibitors, primary screen, biochemical, fluorescence, HTS. Diacylglycerol lipase-beta (Homo sapiens), Q8NCG7. HEK293T DAGLB membrane lysate, EnzChek fluorogenic substrate. inhibition, % at 5.17 µM. 340,000 compounds, 0.059% hits; in the data active means inhibition above about 34%;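 further: 0% = enzyme with vehicle and 100% = wells lacking enzyme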
Target sequence (Q8NCG7 whole entry, looked up): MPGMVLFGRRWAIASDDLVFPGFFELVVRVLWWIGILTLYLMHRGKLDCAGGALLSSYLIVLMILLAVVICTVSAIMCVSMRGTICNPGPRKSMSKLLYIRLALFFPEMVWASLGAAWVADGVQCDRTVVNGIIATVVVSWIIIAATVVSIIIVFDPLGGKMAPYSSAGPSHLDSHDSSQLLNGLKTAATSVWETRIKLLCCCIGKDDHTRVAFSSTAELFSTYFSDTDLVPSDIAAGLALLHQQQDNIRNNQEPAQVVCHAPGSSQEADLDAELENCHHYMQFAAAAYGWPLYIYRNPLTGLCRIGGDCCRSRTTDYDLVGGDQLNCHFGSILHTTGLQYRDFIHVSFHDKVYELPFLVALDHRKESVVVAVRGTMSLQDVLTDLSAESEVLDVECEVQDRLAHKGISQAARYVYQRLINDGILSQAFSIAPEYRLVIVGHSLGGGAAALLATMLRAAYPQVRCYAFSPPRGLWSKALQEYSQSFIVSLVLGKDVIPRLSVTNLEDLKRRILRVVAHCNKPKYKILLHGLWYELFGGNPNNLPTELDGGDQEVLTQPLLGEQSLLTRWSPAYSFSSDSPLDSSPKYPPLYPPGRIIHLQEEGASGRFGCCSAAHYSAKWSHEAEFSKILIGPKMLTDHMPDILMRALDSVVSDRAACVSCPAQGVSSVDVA
MsrA inh – bovine MsrA enzyme inhibitors, primary screen, biochemical, absorbance, HTS; Methionine sulfoxide reductase A (Bos taurus); purified bovine MsrA, absorbance read-out; inhibition, % at 15.5 µM; 360,000 compounds, 0.75% hits; in the data active means inhibition above about 4.5%;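 further: 0% = vehicle wells with enzyme and 100% = reference inhibitor wells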
SKN-1 block – suppressors of acrylamide-induced Pgst-4::GFP reporter in worms, primary screen, SKN-1 inhibitor project, whole organism, uHTS, GFP/RFP fluorescence ratio, strain VP596; C. elegans VP596 Pgst-4::GFP/RFP ratio, 24 h; inhibition, % at 21.8 µM; 360,000 compounds, 0.49% hits;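 active means interference check ratio from 0.5 to 1.5 plus GFP to RFP signal ratio inhibition reaching or exceeding a fixed threshold, cut at about 30% in these data, passing the limit was not always enough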
MIN6 prolif – inducers of MIN6 beta-cell proliferation, primary screen, ATP luminescence, uHTS | proliferation, % at 10 µM | MIN6 cells proliferation, ATPlite luminescence, 48 h; cells starved in 0.2% serum; 100% = growth in 10% serum | 330,000 compounds, 0.29% hits | AID 2380, 2010;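 active means compounds whose signal lies at least 3.5 SD above the mean of all wells on their plate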;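 further: 0% = DMSO-treated cells in low-serum medium and 100% = 10% serum control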
Numbers without * were called inactive; · = no result given. This is a sample that favours compounds with a hit; in the whole collection about 1.8% have one here.

SMILES | MT1-MMP act inh | bovine MsrA act | DAGLB inhibitor | MsrA inh | SKN-1 block | MIN6 prolif
CCOc1ccc(N=Cc2ccc(N(C)C)cc2)c(O)c1 | 5.1 | 6.9 | 5.9 | · | 50.6* | ·
CC(C)C(=O)Nc1cccc(NC(=O)c2cccc([N+](=O)[O-])c2)c1 | 5.5 | 5.1 | -3.2 | -0.1 | 16.4 | -2.7
C=CCn1c2ccccc2c2nnc(SCC(N)=O)nc21 | -2.1 | -3.2 | -0.2 | 3.1 | 0.0 | -4.3
Cc1ccc(NC(=O)/C(=C\c2ccc3c(c2)OCO3)NC(=O)c2ccco2)cc1 | -0.6 | -6.8 | -0.6 | 4.5* | -26.2 | -0.9
Cc1occc1C(=O)N/N=C/C=C/c1ccc(N(C)C)cc1 | -18.7 | -4.1 | 1.8 | 2.9 | 3.5 | 3.7
Cc1ccc(N/C=C/C(=O)c2cccs2)cc1 | -3.3 | -4.3 | -2.6 | 2.7 | 41.9* | -4.5
Fc1ccc(-c2nnc(-c3ccc4ccccc4c3)o2)cc1 | -3.8 | -2.8 | -16.8 | 0.5 | 43.1* | ·
C=CCSc1nnc2nc3c(nn12)c1cc(C)ccc1n3CC=C | -1.4 | -1.1 | 17.7 | -1.2 | 38.1* | 0.2
O=C1/C(=C\c2cccs2)SC(=S)N1C1CCS(=O)(=O)C1 (stereo not drawn) | 0.4 | -3.6 | 0.1 | -0.2 | 39.3* | -3.4
O=C(CN1C(=O)COc2ccccc21)NCCCN1CCN(c2ccccc2F)CC1 | 3.7 | -8.4 | 0.1 | -0.2 | 4.4 | -0.2
CC(=O)c1cnc(Nc2ccccc2)s1 | 5.6 | -2.3 | -1.5 | 4.5 | 26.1 | 1.5
Brc1ccc(CN2CCCCCC2)cc1 | 3.6 | -2.9 | -0.1 | -0.2 | 2.4 | -1.8
CCOC(=O)c1c(C)oc2c1c(C=NCCC(=O)O)c(O)c1ccccc12 | -18.9 | -9.3 | -1.0 | 0.1 | 37.0* | -0.5
CCC(=O)Nc1ccc(C(=O)NCc2ccccn2)cc1 | 5.5 | -10.9 | -1.7 | -0.3 | 17.1 | -1.3
CC(=O)Nc1ccc(S(=O)(=O)C(C#N)c2nc3ccccc3nc2NCCCO)cc1 (stereo not drawn) | -0.3 | -6.3 | 1.1 | 4.6* | 6.6 | -3.0
O=C(Cn1cccc1C(=O)c1ccccc1)NCCCc1ccccc1 | -0.7 | -5.7 | -3.4 | -0.3 | -10.8 | 2.0
COc1ccc(CC(=O)Nc2cc(S(=O)(=O)N3CCOCC3)ccc2N2CCCC2)cc1 | 1.4 | 0.1 | -1.1 | -0.6 | 2.7 | ·
C/C(=N/Nc1ccc(C(=O)O)cc1)c1ccc(O)c(O)c1O | 7.0 | -9.2 | 0.4 | 4.6* | 4.6 | 0.0
N#CCc1nn2c(-c3ccccc3)ccnc2c1C#N | 1.7 | -2.0 | 0.4 | 3.3 | 43.2* | 0.0
Cc1ccc(C2CC(c3cccs3)=NN2C(=O)CSc2nc(=O)n3cc(C)ccc3n2)cc1 (stereo not drawn) | 1.1 | 0.8 | 2.2 | 0.9 | -8.1 | -7.5
CCN(CC(=O)NCc1ccc(F)cc1)Cc1nc2cc(Cl)ccc2c(=O)[nH]1 | -6.6 | -6.5 | -0.4 | 0.4 | 64.6* | -1.9
O=C(N[C@@H](Cc1cccnc1)C(=O)N1CCC[C@H]1C(=O)NCCc1ccccc1Cl)C1CCCC1 | · | · | · | 0.1 | · | ·
N/C(=N\OC(=O)c1ccc(Br)o1)c1cccnc1 | -1.2 | -6.7 | -2.4 | 0.1 | 41.8* | -2.8
Cc1ccc(NC(=O)C2(C)CCN2C(=O)c2ccccc2CCc2ccccc2)cc1C (stereo not drawn) | -3.2 | 0.6 | · | -0.5 | 5.1 | ·
CCOc1ccccc1/C=N\Nc1cnn(Cc2ccccc2)c(=O)c1Cl | -9.7 | -1.3 | -1.0 | 1.6 | 11.6 | -5.1
SMILES | MT1-MMP act inh | bovine MsrA act | DAGLB inhibitor | MsrA inh | SKN-1 block | MIN6 prolif
O=S1(=O)CCOC[C@H](CC2CCCCC2)N1Cc1ccccc1Br | 0.2 | -0.8 | -7.3 | 1.1 | 34.9 | -7.1
Cc1nn2cc(-c3ccc(Cl)cc3)nc2s1 | 13.3 | 2.1 | -4.7 | -0.8 | 45.1* | -4.2
O=C1CC(O)C(Cc2ccccc2)N1 (stereo not drawn) | · | · | · | -0.1 | · | ·
CC(C)CCNC(=O)c1cnn2c(C(F)(F)F)cc(-c3ccco3)nc12 | 0.7 | -0.3 | 0.9 | 0.7 | 43.9* | 1.0
CC(C)Oc1ccc(-c2cc(C(=O)NCCN3CCOCC3)c3ccccc3n2)cc1 | -0.9 | 1.0 | -9.6 | 4.6* | 3.7 | -4.8
N#C/C(=C\c1ccco1)C(=O)Nc1ccc(S(N)(=O)=O)cc1 | -8.2 | -12.8 | 0.4 | 4.3 | 2.3 | -1.2
CC(=O)c1ccc(N2CCN(C(=S)NCCCN(C)C)CC2)cc1 | 4.9 | -5.5 | 1.0 | 3.8 | -8.2 | -2.2
COc1ccc(-c2nn(CC(=O)Nc3ccc(Cl)c(Cl)c3)c(=O)c3ccccc23)cc1 | -0.3 | -6.4 | -2.6 | 1.9 | 38.5* | -1.7
O=C(COC(=O)CCC1CCCC1)Nc1ccc(Cl)cn1 | 0.4 | -5.4 | -4.0 | -0.2 | 40.9* | 1.9
COc1nc(-c2ccccc2)ccc1-c1noc(-c2ccco2)n1 | -3.1 | 0.2 | -14.1 | 0.0 | 63.3* | -3.5
Oc1cccc(/C=N/NC(=S)NCCN2CCOCC2)c1O | 3.2 | -3.4 | -2.6 | 1.6 | 2.7 | -5.1
O=C1CSC(c2cccs2)N1c1nncs1 (stereo not drawn) | · | · | · | -0.4 | · | ·
COc1ccc(NC(=O)N(C)C[C@H]2OCCCC[C@H](C)Oc3ccc(NC(=O)Nc4cccc5ccccc45)cc3C(=O)N([C@@H](C)CO)C[C@H]2C)cc1 | · | · | · | 1.8 | · | ·
O=[N+]([O-])c1ccc(Oc2cccnc2)c([N+](=O)[O-])c1 | 4.1 | 0.1 | -5.8 | 4.5* | -23.8 | ·
O=C(O)c1ccc2ccc3ccccc3c2c1 | -0.7 | -3.4 | · | 0.6 | 41.2* | -1.8
Cc1ccc(OCC(=O)N/N=C\c2ccc(C)o2)c(C)c1 | 3.5 | -2.8 | -0.5 | -0.2 | 10.6 | -1.1
CN1C(=O)NC(c2ccc(O)cc2)C(C(=O)c2cccs2)C1(O)C(F)(F)F (stereo not drawn) | 2.5 | -10.9 | 0.9 | 4.5* | 4.9 | -1.1
Clc1ccc(-c2nnc(-c3ccccc3)c(N3CCSCC3)n2)cc1 | -6.4 | 2.9 | -9.5 | 2.5 | 38.2* | -5.7
Clc1ccc(-c2csc(-c3cccnc3)n2)s1 | 5.2 | -10.5 | -10.2 | 0.8 | 91.9* | -0.2
Cc1ccc(O)c(-c2cc(-c3cccc(F)c3)n[nH]2)c1 | 7.4 | 0.4 | -2.0 | -0.3 | 37.0* | -5.4
N/C(=N\OC(=O)/C=C/c1ccccc1)c1ccccc1 | 3.6 | -0.3 | -5.0 | 1.5 | 35.6* | -3.5
Nc1cc(C(=O)O)c(N)c2c1C(=O)c1ccccc1C2=O | 1.6 | -7.4 | 23.7 | · | 43.2* | 0.1
CCOc1ccc(Nc2ccc([N+](=O)[O-])c3nonc23)cc1 | -38.9 | -3.4 | 30.7 | 0.2 | 36.7* | -2.7

Bioassay records deposited in PubChem BioAssay by several laboratories.
